Calls of active or inactive are those of the source. The rule behind the calls is not given here.
How the values were obtained:
Plasma = assay: Anticoagulation activity in human plasma assessed as drug level causing doubling of prothrombin time incubated for 3 mins; format: functional; details: 0.05 h
In short: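 Citrated human plasma (0.11 M citrate 1:9, spun ~4000g 15 min) incubated with compound at 37 °C for 3 min. Clotting started with thromboplastin and time to coagulation recorded. Value is the concentration doubling clotting time (PT or aPTT).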

[1] = Volume of distribution at steady state in Wistar Hannover rat at 0.3 to 0.5 mg/kg, iv by LC-MS/MS analysis; format: ADME, organism-based; details: in vivo, dose 0.3-0.5 mg/kg, time <=24 hrs, read-out: Vdss
In short: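 Male Wistar Hannover rats, catheterized under isoflurane; one day later iv injection into lateral tail vein at 0.3 to 0.5 mg/kg in plasma containing 2% DMSO. Blood sampled via catheter from 0.033 to 24 h. Plasma precipitated with acetonitrile, analysed by LC-MS/MS (10 mM ammonium acetate pH 3.0/acetonitrile gradient). PK parameters calculated from plasma concentrations.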

[2] = target: T1, Coagulation factor VII (Homo sapiens) (UniProt P08709); assay: Inhibition of purified human plasma factor-7a up to 20 uM incubated for 30 mins by fluorescence based based coupled protease reaction assay; details: dose microM <=20, time 30.0 min
T1 sequence (whole entry): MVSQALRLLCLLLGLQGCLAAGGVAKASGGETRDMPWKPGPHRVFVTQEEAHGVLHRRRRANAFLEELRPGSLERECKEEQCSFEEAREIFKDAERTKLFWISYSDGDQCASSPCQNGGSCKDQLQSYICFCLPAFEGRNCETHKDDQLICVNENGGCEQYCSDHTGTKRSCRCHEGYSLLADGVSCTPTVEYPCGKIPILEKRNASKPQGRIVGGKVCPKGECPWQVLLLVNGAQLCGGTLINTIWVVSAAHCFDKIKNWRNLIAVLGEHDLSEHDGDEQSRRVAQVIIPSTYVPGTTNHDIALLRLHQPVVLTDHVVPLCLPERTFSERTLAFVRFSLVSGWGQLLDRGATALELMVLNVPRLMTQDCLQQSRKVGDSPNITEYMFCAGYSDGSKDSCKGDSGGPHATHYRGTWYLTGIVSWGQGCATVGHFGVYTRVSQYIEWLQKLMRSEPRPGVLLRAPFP
In short: (§1)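 Final levels: thrombin 0.02 nM; FXa 1.3 nM; FXIa 0.15 nM; plasmin 1.2 nM (substrate 50 μM); tPA 2 nM; kallikrein 0.2 nM; trypsin 0.1 nM; other AMC substrates 5 μM. FVIIa 0.5 pM coupled with tissue factor, factor X 12 nM, FXa substrate 50 μM.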

[3] = target: Plasma kallikrein (Homo sapiens) (UniProt P03952); assay: Inhibition of purified human plasma kallikrein up to 20 uM using H-Pro-Phe-Arg-AMC substrate incubated for 30 mins by fluorescence based assay; details: dose microM <=20, time 30.0 min; in short: as §1
Sequence of Plasma kallikrein (Homo sapiens) (P03952 20-390 limits assumed): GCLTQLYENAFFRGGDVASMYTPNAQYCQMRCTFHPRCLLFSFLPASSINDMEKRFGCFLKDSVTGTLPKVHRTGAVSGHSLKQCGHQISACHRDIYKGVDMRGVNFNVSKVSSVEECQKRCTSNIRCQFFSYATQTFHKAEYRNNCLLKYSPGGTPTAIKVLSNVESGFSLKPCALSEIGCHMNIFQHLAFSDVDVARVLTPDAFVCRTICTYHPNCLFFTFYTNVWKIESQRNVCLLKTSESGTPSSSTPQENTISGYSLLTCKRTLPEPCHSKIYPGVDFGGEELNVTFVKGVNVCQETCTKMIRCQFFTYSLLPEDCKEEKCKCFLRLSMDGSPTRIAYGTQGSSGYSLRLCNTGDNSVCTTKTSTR
Sequence of Plasma kallikrein (Homo sapiens) (P03952 391-638 limits assumed): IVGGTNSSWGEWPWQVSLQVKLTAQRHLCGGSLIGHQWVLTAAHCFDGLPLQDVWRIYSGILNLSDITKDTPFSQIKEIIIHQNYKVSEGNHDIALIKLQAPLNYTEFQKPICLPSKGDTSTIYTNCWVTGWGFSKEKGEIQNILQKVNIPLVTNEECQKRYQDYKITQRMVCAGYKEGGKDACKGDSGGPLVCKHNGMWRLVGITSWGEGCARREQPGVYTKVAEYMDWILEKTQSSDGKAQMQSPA

Prothrombin = Prothrombin (Rattus norvegicus, UniProt P18292); assay: Inhibition of thrombin in rat plasma; format: cell-free
Rattus norvegicus = assay: Antithrombotic activity in HsdCpd:WU rat thrombosis model with venous stasis assessed as reduction in thrombus weight at 1 to 10 mg/kg, po dosed 90 mins before thrombus induction measured after 15 mins; format: functional, organism-based; details: dose mg/kg 1-10, time 105.0 min
In short: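 Anesthetized rats, n = 6−10 per dose group. Compound in PEG/water/glycerol or vehicle given by gavage 90 min before induction. Two loose sutures placed on vena cava below left renal vein; thromboplastin 0.5 mg/kg iv into femoral vein, sutures tied after 15 s. Segment removed 15 min later and thrombus weighed.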

SMILES: COc1cc(C(=O)N2C[C@H](C)OC[C@@H]2CCO)cc2nc(N[C@H](CF)c3cccc(Cl)c3)oc12
- 2PT (Plasma): 1.1 µM
- Vd [1]: 3.5 L/kg
- inhibition [2]: inactive
- inhibition [3]: inactive
- IC50 (Prothrombin): 0.01 µM
- Activity (Rattus norvegicus): Dose-dependent effect

Source: ChEMBL document CHEMBL4665889, “Design, Synthesis, and Pharmacological Characterization of a Neutral, Non-Prodrug Thrombin Inhibitor with Good Oral Pharmacokinetics” (J Med Chem, 2020)
